From ChEMBL document CHEMBL3259631, “Identification of the first potent, selective and bioavailable PPARα antagonist” (Bioorg Med Chem Lett, 2014)
pEC50, pIC50: −log10 of the molar value. Converted amounts (≈) assume the structure as drawn. The source made the active and inactive calls. The calls are words filed in the database; no cut-off is given here.

What was measured:
[1] = target: T1, Peroxisome proliferator-activated receptor alpha (Homo sapiens, UniProt Q07869); assay: Antagonist activity at human PPAR-alpha assessed as inhibition of GW7647-induced effect after overnight incubation by cell-based luciferase reporter gene assay
T1 sequence (Q07869 whole entry): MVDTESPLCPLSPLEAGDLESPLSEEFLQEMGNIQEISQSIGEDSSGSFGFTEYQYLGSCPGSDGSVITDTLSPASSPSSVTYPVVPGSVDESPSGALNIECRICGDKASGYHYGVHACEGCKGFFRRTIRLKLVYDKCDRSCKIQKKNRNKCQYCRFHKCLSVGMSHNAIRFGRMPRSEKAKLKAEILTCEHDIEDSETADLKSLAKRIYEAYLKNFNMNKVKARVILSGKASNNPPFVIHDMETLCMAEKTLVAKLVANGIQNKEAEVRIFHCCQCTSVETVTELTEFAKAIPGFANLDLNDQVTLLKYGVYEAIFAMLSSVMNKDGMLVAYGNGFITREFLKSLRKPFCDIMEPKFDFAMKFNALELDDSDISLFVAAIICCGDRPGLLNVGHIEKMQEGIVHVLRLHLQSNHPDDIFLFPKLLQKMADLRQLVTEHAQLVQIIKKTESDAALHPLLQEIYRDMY

[2] = (§1) Metabolic stability in mouse plasma assessed as compound remaining at 1 uM after 24 hrs by LC-MS/MS analysis; type: ADME, cell-free; conditions: read-out: Stability
Method in brief: (§2)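 A 30 mM DMSO stock was diluted to 100 µM in acetonitrile, then spiked into thawed mouse plasma (1 µM final) and incubated at 37 °C. Aliquots were precipitated in acetonitrile containing buspirone, shaken 5 min and centrifuged at 4000g for 10 min. Supernatant was analysed by LC-MS/MS. Percent remaining = concentration at each time / t0 concentration × 100; mean of at least three experiments.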

[3] = Solubility of the compound in aqueous buffer at pH 7.4 after 24 hrs by LC-MS/MS analysis; type: physicochemical
Method in brief: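 Compound from a 10 mM DMSO stock was added to pH 7.4 buffer, vortexed 2 min, then shaken on an orbital shaker for 24 h at room temperature. Samples were then vacuum-filtered through a polycarbonate membrane before measurement.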

[4] = AUC in CD-1 mouse at 30 mg/kg, ip; type: ADME, organism-based; design: dose 30 mg/kg, route intraperitoneal; conditions: plasma
Method in brief: (§3)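 Mouse pharmacokinetics in CD1 mice given a single intraperitoneal dose of 30 mpk, formulated in saline or in 98% saline/2% tween.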

[5] = Cmax in CD-1 mouse at 30 mg/kg, ip after 1 hr; type: ADME, organism-based; design: dose 30 mg/kg, route intraperitoneal; conditions: in vivo; method in brief: as §3
[6] = target: T2, Peroxisome proliferator-activated receptor delta (Homo sapiens, UniProt Q03181); assay: Inhibition of human PPAR-delta
T2 sequence (Q03181 whole entry): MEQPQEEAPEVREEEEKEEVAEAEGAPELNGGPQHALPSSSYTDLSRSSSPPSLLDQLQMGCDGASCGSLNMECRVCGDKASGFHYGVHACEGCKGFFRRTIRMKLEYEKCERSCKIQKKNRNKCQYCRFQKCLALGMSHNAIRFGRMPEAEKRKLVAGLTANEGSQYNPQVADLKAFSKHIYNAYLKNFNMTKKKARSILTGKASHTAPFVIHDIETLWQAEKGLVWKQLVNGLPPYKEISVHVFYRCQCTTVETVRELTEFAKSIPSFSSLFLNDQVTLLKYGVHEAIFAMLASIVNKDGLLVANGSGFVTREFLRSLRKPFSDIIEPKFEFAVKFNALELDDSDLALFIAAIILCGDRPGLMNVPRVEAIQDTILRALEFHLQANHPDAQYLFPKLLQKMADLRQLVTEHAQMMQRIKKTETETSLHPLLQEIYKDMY

[7] = target: T3, Peroxisome proliferator-activated receptor gamma (Homo sapiens, UniProt P37231); assay: Inhibition of human PPAR-gamma
T3 sequence (P37231 whole entry): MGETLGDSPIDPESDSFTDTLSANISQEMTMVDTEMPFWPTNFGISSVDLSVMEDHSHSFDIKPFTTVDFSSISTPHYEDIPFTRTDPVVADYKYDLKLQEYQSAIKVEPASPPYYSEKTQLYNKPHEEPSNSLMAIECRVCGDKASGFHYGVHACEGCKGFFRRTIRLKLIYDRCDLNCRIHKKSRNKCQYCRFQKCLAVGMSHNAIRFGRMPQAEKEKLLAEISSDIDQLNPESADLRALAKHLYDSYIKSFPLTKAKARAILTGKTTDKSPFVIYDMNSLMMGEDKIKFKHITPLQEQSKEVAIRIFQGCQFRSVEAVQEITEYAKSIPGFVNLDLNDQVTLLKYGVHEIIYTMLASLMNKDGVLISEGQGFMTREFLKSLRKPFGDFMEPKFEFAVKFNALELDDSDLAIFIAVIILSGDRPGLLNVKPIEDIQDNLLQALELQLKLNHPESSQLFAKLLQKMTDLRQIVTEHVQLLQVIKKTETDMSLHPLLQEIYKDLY

Estrogen receptor beta = Estrogen receptor beta (Homo sapiens, UniProt Q92731); assay: Inhibition of human estrogen receptor beta
Glucocorticoid receptor = target: T4, Glucocorticoid receptor (Homo sapiens, UniProt P04150); assay: Inhibition of human glucocorticoid receptor
T4 sequence (P04150 whole entry): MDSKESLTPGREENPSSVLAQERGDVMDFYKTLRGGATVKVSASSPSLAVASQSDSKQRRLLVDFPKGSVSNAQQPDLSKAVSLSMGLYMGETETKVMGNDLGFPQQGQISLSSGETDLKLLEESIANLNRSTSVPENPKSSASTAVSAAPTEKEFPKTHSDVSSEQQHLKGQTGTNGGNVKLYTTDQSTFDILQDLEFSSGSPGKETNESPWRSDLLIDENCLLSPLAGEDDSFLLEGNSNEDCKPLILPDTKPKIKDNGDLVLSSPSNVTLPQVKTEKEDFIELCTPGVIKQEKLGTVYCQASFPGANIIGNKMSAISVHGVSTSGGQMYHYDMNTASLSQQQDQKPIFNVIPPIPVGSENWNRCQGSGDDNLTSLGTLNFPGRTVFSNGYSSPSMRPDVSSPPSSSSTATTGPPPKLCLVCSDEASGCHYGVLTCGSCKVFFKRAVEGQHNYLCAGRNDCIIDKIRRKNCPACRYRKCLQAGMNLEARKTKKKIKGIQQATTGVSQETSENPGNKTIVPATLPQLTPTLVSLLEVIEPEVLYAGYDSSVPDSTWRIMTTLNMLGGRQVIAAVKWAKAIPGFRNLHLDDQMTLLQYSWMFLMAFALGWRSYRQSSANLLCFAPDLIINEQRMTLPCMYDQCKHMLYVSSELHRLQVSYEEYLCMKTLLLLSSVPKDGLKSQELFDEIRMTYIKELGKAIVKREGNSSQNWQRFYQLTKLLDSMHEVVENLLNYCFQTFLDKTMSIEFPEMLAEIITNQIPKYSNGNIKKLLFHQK

[8] = target: T5, Thyroid hormone receptor beta (Homo sapiens, UniProt P10828); assay: Inhibition of human thyroid hormone receptor-beta
T5 sequence (P10828 whole entry): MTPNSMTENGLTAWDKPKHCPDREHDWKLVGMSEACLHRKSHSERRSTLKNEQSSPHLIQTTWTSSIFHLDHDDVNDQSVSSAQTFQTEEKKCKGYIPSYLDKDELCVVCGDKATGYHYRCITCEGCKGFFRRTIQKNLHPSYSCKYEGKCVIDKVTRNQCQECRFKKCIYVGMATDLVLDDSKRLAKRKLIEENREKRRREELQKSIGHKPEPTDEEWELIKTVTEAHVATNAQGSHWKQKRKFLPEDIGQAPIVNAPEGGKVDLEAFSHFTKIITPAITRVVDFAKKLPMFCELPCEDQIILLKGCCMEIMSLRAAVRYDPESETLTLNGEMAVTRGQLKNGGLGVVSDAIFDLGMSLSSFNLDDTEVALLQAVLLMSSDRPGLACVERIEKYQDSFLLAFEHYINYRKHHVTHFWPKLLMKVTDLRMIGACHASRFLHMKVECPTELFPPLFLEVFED

Plasma [9] = assay: Drug level in mouse plasma treated with 1 uM 5 after 24 hrs by LC-MS/MS analysis; type: ADME, cell-free
[10] = target: T1, Peroxisome proliferator-activated receptor alpha; assay: Agonist activity at human PPAR-alpha
Plasma [11] = assay: as §1; type: ADME, cell-free; conditions: 24 h, 1 µM; method in brief: as §2
[12] = target: T1, Peroxisome proliferator-activated receptor alpha; assay: Antagonist activity at GST-tagged PPAR-alpha (unknown origin) assessed as inhibition of GW7647-induced effect after 2 hrs by TR-FRET assay
Mus musculus = assay: Reduction in plasma FGF21 level in C57Bl/6 mouse at 30 mg/kg, ip administered for 4 days followed by fasting for last 48 hrs measured 4 hrs post last dose by ELISA; type: functional, organism-based; design: dose 30 mg/kg
Method in brief: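 C57Bl/6 mice received intraperitoneal drug or saline vehicle daily for four days, with 48 h fasting starting on day 2. Four hours after the final dose, blood was taken by terminal cardiac puncture into EDTA. Plasma FGF21 was measured by ELISA and compared against vehicle by t test.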

Estrogen receptor beta, sequence (Q92731 whole entry): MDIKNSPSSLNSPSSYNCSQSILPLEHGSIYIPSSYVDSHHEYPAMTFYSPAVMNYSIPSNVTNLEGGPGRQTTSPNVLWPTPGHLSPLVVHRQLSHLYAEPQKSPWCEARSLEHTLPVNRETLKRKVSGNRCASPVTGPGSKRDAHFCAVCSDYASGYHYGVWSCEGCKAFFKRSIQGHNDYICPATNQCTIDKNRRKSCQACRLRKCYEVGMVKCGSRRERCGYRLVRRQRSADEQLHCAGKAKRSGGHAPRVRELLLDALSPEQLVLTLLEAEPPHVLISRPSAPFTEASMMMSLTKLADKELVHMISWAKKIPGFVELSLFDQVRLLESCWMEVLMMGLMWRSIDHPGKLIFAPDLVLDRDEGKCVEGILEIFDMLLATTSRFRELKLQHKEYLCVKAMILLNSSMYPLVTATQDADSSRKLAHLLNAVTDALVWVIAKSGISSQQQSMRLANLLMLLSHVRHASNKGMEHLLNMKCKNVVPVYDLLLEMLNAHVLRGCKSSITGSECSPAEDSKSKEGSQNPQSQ

Row | SMILES | pIC50 [1] | remaining at 24 h, 1 µM [2] [%] | solubility at 24 h [3] [µM] | AUC [4] [ng·h/mL] | Cmax [5] [µM] | pIC50 [6] | pIC50 [7] | pIC50 (Estrogen receptor beta) | pIC50 (Glucocorticoid receptor) | pIC50 [8] | Drug metabolism (Plasma [9]) | pEC50 [10] | Stability (Plasma [11]) [%] | pEC50 [12] | Activity (Mus musculus)
1 | CCn1c(CCCc2ccc(-c3ccc(NS(=O)(=O)c4ccc(-c5ccc(OC)cc5)cc4)cc3)cc2)nn(Cc2ccc(C(C)(C)C)cc2)c1=O | 5.32 | 119 | 0.082 (≈ 0.0586 µg/mL) | 23000 | 7.2 | < 4.00 | < 4.00 | 4.46 | 4.49 | < 4.16 |  |  |  |  | 
2 | CCn1c(CCCc2ccc(OC(C)(C)C(=O)O)cc2)nn(Cc2ccc(C(C)(C)C)cc2)c1=O |  |  |  |  |  |  |  |  |  |  | metabolite_detected |  |  |  | 
3 | CCn1c(CCCc2ccc(-c3ccc(NS(=O)(=O)c4ccccc4)cn3)cc2)nn(Cc2ccc(C(C)(C)C)cc2)c1=O | 7.11 |  | 1.5 (≈ 0.915 µg/mL) | 3400 | 1.2 | 5.22 | 4.82 | 4.82 | 4.49 | < 4.00 |  | < 4.00 | 140.6 | 5.85 | Active
